Compound activity: PubChem, The Scripps Research Institute Molecular Screening Center
ADAM17 inh – ADAM17 inhibitors, primary screen, biochemical, QFRET; actives 0.83% (n = 370,000); Disintegrin and metalloproteinase domain-containing protein 17 (Homo sapiens), P78536; inhibition, % at 6.95 µM; recombinant ADAM17, EDANS/DABCYL FRET peptide cleavage; AID 720648, 2013;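 active means inhibition above the mean of compounds lying between control limits plus 3 SD, set per campaign, cut at about 8.5% in these data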
Target sequence (P78536 215-824 limits assumed): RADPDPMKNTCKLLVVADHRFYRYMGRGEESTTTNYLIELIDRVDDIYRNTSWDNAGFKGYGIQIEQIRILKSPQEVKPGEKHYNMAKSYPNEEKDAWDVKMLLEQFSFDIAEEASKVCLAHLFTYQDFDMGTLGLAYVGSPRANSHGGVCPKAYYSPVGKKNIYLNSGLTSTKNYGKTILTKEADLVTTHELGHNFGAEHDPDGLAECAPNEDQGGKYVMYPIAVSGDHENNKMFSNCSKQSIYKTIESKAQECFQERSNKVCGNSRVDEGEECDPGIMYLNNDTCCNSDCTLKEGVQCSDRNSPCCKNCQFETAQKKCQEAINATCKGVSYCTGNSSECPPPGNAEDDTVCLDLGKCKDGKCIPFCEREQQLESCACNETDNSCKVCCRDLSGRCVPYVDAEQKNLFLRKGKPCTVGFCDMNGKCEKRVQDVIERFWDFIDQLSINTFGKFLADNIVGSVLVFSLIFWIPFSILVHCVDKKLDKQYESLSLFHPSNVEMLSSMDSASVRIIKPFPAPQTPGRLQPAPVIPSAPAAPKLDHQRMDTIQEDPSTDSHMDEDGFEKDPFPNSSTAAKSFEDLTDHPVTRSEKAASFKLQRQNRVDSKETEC
PLC-beta3 inh – human PLC-beta3 inhibitors, primary screen, biochemical, fluorescence; 1-phosphatidylinositol 4,5-bisphosphate phosphodiesterase beta-3 (Homo sapiens), Q01970; Purified PLC-beta3, fluorogenic substrate; inhibition, % at 12.2 µM; actives 0.18% (n = 370,000); in the data active means inhibition above about 11%
DDE Tn7 FP inh – inhibitors of Tn7 peptide binding to fibrin DD(E), primary screen, biochemical, fluorescence polarization, human fibrin, Tn7 probe. FP displacement of FITC-Tn7 peptide from fibrin DD(E); 0% = median of compound wells per plate. Fibrinogen beta chain (Homo sapiens), P02675. actives 0.13% (n = 370,000). inhibition, % at 8.3 µM;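 active means inhibition above the mean of compounds falling within the control limits plus 3 SD of them, cut at about 14% in these data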
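Measure: % inhibition scaled between sample-field median and high-control FP; Test system: human fibrin DD(E); Quantity: 2 µM final DD(E) protein; Doses: one dose, 8.3 µM nominal; Schedule: compound with protein 10 min, then 3 h after probe, room temperature; Detection: fluorescence polarization; Medium: Tris buffer with calcium and detergent, pH 7.8.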
PLC-gamma1 inh – PLC-gamma1 enzyme inhibitors, primary screen, biochemical, fluorescence, purified enzyme. 1-phosphatidylinositol 4,5-bisphosphate phosphodiesterase gamma-1 (Homo sapiens), P19174. fluorogenic substrate. inhibition, % at 12.2 µM. actives 0.84% (n = 370,000); in the data active means inhibition above about 9.5%
DDE Tn6 FP inh – inhibitors of Tn6 peptide binding to fibrin DD(E), primary screen, biochemical, fluorescence polarization, human fibrin, Tn6 probe. Fibrinogen beta chain (Homo sapiens), P02675. Fibrin DD(E) TRITC-Tn6 fluorescence polarization displacement. inhibition, % at 8.3 µM. actives 0.21% (n = 370,000). AID 720509, 2013;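 active means inhibition above a per-campaign cutoff: mean of compounds within control limits plus 3 SD, cut at about 15% in these data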
ADAM10 inh – human ADAM10 inhibitors, primary screen, biochemical, QFRET, HTS. recombinant ADAM10, EDANS/DABCYL FRET peptide cleavage, 3 h. actives 0.62% (n = 370,000). inhibition, % at 7 µM. AID 720582, 2013. Disintegrin and metalloproteinase domain-containing protein 10 (Homo sapiens), O14672;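 active means inhibition above a per-campaign cutoff equal to the mean of compounds falling between control-based bounds plus 3 SD, cut at about 20% in these data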
DDE Tn6 FP ctr – counter-screen hit for Tn6 peptide-fibrin DD(E) binding disruption; shares compounds with DDE Tn6 FP inh; TRITC-Tn6 fluorescence polarization displacement; 0% = median of compound wells, not DMSO; inhibition, % at 8.3 µM; actives 2% (n = 680); AID 720621;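 active means inhibition above the mean of test compounds lying between the control limits plus 3 SD of those, cut at about 14% in these data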
Tn6 DDE conf – inhibitors of Tn6 peptide binding to fibrin DD(E), confirmation, biochemical, fluorescence polarization, human fibrin, Tn6 probe | FP displacement of TRITC-Tn6 peptide from DD(E); 0% = per-plate median of test wells | actives 10% (n = 680) | inhibition, % at 8.3 µM | shares compounds with DDE Tn6 FP inh;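 active means inhibition above the mean of compounds lying within the control limits plus 3 SD, cut at about 16% in these data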
Numbers stand for hits; i = inactive; nt = no result given. Rows were chosen to be rich in hits. Some 2.3% of all compounds tested hit in one or more screens of this group.

SMILES	ADAM17 inh	PLC-beta3 inh	DDE Tn7 FP inh	PLC-gamma1 inh	DDE Tn6 FP inh	ADAM10 inh	DDE Tn6 FP ctr	Tn6 DDE conf
CC1(C)c2ccccc2N2CCC(=O)NC21/C=C/c1ccco1 (centres undefined)	i	i	i	i	17	i	i	i
O=C(CCCC(=O)N1CCc2ccccc21)N1CCc2ccccc21	i	i	i	i	i	i	nt	nt
COc1ccccc1C(=O)N1CCCC(c2nc(-c3cccs3)no2)C1 (centres undefined)	i	i	i	i	i	i	nt	nt
C=C(C)CNC(=S)NNC(=O)CCn1c2cc(Cl)ccc2c2ccc(Cl)cc21	i	i	i	i	i	i	nt	nt
COc1ccc(C(C(=O)N(C)C2CCCC2)N(Cc2ccc(F)cc2)C(=O)c2sccc2Cl)cc1OC (centres undefined)	i	i	i	i	i	i	nt	nt
O=[n+]1c2c(n([O-])c3cc(F)c(N4CCCC4)cc31)CCC2	i	i	i	i	16	i	i	17
COc1ccc2c(c1)CN1CN(Cc3ccc(F)cc3)S(=O)(=O)CC21 (centres undefined)	i	i	i	i	i	i	nt	nt
O=C(Cn1nnc(-c2ccccc2F)n1)Nc1ccc(Cl)cc1	i	i	i	i	i	i	nt	nt
CCCCCC(=O)Nc1ccc2oc(-c3cncc(Br)c3)nc2c1	i	i	i	i	16	i	i	i
COc1ccc(CC(=O)OCC(=O)N2CCCC(C)C2)cc1 (centres undefined)	i	i	i	i	15	i	i	i
COc1ccc(C)cc1S(=O)(=O)N1CCN(c2ccccc2)CC1	i	i	i	i	16	i	i	i
C[C@H](CO)N1C[C@H](C)[C@@H](CN(C)C(=O)Nc2ccc3c(c2)OCO3)Oc2ccc(NC(=O)Cc3ccccc3)cc2C1=O	i	i	i	i	i	i	nt	nt
Cc1cccc(/N=C2/NC(=O)C(Cc3ccccc3)S2)n1 (centres undefined)	i	i	i	i	i	i	nt	nt
NC1=Nc2cccc3cccc1c23	i	i	i	i	38	i	i	46
Cc1ccccc1NC(=O)c1ccccc1NC(=O)c1ccco1	i	i	i	i	16	i	i	i
Cc1nn(C)c(C)c1N1C(=O)c2cccc3c(N)ccc(c23)C1=O	i	i	i	i	19	i	i	i
FC(F)(F)c1cc(CNC2CCC23CCCCC3)ccc1Cl (centres undefined)	i	i	i	i	i	i	nt	nt
COc1cc(S(=O)(=O)N(Cc2ccco2)C2CCCC2)ccc1-n1cnnn1	i	i	i	i	i	i	nt	nt
O=C(NC1CCCCC1)c1ccc2ccccc2c1	i	i	i	i	i	i	nt	nt
CCCCNC(=O)C1(C(=O)c2ccc(OC)cc2)CC(c2ccccc2C(F)(F)F)=NO1 (centres undefined)	i	i	i	i	i	i	nt	nt
Cc1cc(C(=O)COc2cc(F)ccc2[N+](=O)[O-])c(C)n1C1CC1	i	i	i	i	16	i	i	i
CCCCOCCCNC(=O)C[C@H]1C[C@@]2(C(=O)OC)C(=C[C@H](C(C)(C)C)O[C@@H]2C)N(Cc2ccco2)C1=O	i	i	i	i	i	i	nt	nt
COc1cc(C(C(=O)NCC2CCCO2)N(C(=O)Cn2nnc3ccccc32)c2ccc(OC)c(OC)c2)ccc1O (centres undefined)	i	i	i	i	i	i	nt	nt
Cc1ccc(NC(=O)Cc2nc(CCl)cs2)cc1	i	i	i	i	15	i	i	i
C[C@@H]1CN(Cc2nc(-c3ccc(Cl)cc3)no2)C[C@H](C)O1	i	i	i	i	17	i	i	i
Cc1cc(NC(=O)c2ccc(NS(=O)(=O)c3ccc(F)cc3)cc2)no1	i	i	i	i	17	i	i	i
CC(OC(=O)c1cccc([N+](=O)[O-])c1)C(=O)N1CCc2ccccc21 (centres undefined)	i	i	i	i	16	i	i	i
CCN(CC)C(=O)CC[C@H]1CC[C@]2(CCCN(C(=O)c3ccno3)C2)O1	i	i	i	i	i	i	nt	nt
